Assay results collected from several papers.
Compare with care: the assays were run in different laboratories. ≈ marks a conversion by molar mass, not a printed value.

Compound	target or system	assay	system	setting	measurement	value
COCCOCOc1cc(OCc2cc(F)cc(F)c2)c(C(=O)/C=C/c2ccc(C(=O)O)cc2)cc1C12CC3CC(CC(C3)C1)C2	Jurkat	cell growth or viability, ATP luminescence	–	24 h	IC50	0.93 µM
N.N.[Cl][Pt][Cl]	PLC	cell growth or viability	–	24 h	IC50	63.9 µM
COC(=O)c1cc(-c2cccc(NC(=O)Nc3ccc(Cl)cc3Cl)c2)on1	Mycobacteroides abscessus	microbial growth, broth dilution	ATCC19977	48 h	MIC	> 64 µg/mL
CO[C@H]1/C=C/O[C@@]2(C)Oc3c(C)c(O)c4c(O)c(c(/C=N/N5CCN(C)CC5)c(O)c4c3C2=O)NC(=O)/C(C)=C\C=C\[C@H](C)[C@H](O)[C@@H](C)[C@@H](O)[C@@H](C)[C@H](OC(C)=O)[C@@H]1C	Mycobacteroides abscessus	microbial growth	ATCC19977	–	MIC	25 to 100 µg/mL (≈ 30.4 to 122 µM)
CN(C(=O)/C=C/c1ccoc1)[C@@H]1CC[C@@]2(O)[C@H]3Cc4ccc(O)c5c4[C@@]2(CCN3CC2CC2)[C@H]1O5	–	thermal pain	mouse	subcutaneous	ED50	0.046 mg/kg
Cn1cnc(Cn2c(=O)[nH]/c(=N\c3cc4cn(C)nc4cc3Cl)n(Cc3cc(F)c(F)cc3F)c2=O)n1	Alphacoronavirus 1	viral replication, inhibitor, qPCR	CRFK	–	EC50	~50 µM
[H]/N=C(/N)N[C@H]1[C@H](O)[C@@H](O)[C@H](O[C@@H]2O[C@@H](C)[C@](O)(C=O)[C@H]2O[C@@H]2O[C@@H](CO)[C@H](O)[C@@H](O)[C@@H]2NC)[C@@H](N/C(N)=N\[H])[C@@H]1O	Mycobacteroides abscessus	microbial growth	ATCC19977	–	MIC	50 µg/mL (≈ 86 µM)
COC(=O)c1cc(-c2cccc(NC(=O)Nc3cccc(Cl)c3)c2)on1	Mycobacteroides abscessus	microbial growth, broth dilution	ATCC19977	48 h	MIC	> 64 µg/mL
COCCOCOc1cc(O)c(-c2cc(-c3ccc(C(=O)O)cc3)n(-c3ccccc3)n2)cc1C12CC3CC(CC(C3)C1)C2	Jurkat	cell growth or viability, ATP luminescence	–	24 h	IC50	2.54 µM
O=C(O)c1cn(C2CC2)c2cc(N3CCNCC3)c(F)cc2c1=O	Mycolicibacterium vaccae	microbial growth	IMET10670	5 µg/mL	inhibition zone	41 mm
COC(=O)c1cc(-c2cccc(NC(=S)Nc3ccc(C#N)cc3)c2)on1	Mycobacteroides abscessus	microbial growth, broth dilution	ATCC19977	48 h	MIC	> 64 µg/mL
CCC1(c2ccc(N)cc2)CCC(=O)NC1=O (stereo not shown)	DU-145	cell growth or viability, CCK-8	–	48 h	IC50	> 50 µM
COc1c2c(cc3c1OCO3)[C@]13C=C[C@H](OC)C[C@@H]1[N@](C2)C[C@H]3OC(=O)c1ccc2ccccc2c1	MOLT-4	cell growth or viability, WST-1	–	–	IC50	> 10 µM
